Data published in ChEMBL document CHEMBL4038327, “Inhibitory Kappa B Kinase α (IKKα) Inhibitors That Recapitulate Their Selectivity in Cells against Isoform-Related Biomarkers” (J Med Chem, 2017).

Assays:
[1] = target: T1, Inhibitor of nuclear factor kappa-B kinase subunit beta (Homo sapiens, UniProt O14920); assay: Inhibition of IKKbeta in human U2OS cells assessed as decrease in TNFalpha induced p65 phosphorylation at ser536 residues at 100 uM preincubated for 1 hr followed by TNFalpha stimulation for 30 mins by Western blot analysis; assay type: cell-based; settings: 0.5 h
T1 sequence (O14920 whole entry): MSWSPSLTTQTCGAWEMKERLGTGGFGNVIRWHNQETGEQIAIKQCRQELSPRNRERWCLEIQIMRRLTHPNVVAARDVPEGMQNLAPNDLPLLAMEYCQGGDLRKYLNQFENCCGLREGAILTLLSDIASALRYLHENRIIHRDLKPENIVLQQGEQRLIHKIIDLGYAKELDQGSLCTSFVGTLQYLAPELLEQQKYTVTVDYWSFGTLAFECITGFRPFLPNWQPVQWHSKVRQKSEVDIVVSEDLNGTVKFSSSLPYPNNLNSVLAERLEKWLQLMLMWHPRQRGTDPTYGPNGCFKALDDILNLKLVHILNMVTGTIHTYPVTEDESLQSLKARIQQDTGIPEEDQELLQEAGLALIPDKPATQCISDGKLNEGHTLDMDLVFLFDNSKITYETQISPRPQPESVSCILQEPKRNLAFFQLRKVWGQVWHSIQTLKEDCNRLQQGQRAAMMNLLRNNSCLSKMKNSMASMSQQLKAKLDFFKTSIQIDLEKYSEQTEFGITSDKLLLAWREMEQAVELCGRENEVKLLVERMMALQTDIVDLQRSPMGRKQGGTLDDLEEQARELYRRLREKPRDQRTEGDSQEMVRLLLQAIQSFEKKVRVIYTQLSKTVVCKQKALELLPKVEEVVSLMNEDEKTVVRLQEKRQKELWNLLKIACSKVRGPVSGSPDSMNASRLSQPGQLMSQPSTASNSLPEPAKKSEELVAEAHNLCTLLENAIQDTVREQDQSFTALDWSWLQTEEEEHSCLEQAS
Summary of the method: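 U2OS cells were grown in McCoy's 5A medium at 37 °C under 5% CO2 and made quiescent by 24 h serum deprivation. They were then pretreated with compound before agonist stimulation in serum-free medium. Phospho-p100, IκBα levels and phospho-p65 (Ser536) were assessed by Western blot.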

[2] = target: T2, Inhibitor of nuclear factor kappa-B kinase subunit alpha (Mus musculus) (UniProt Q60680); assay: Inhibition of IKKalpha in IKKbeta knockout mouse embryonic fibroblast cells harboring Adv.NF-kB.luc assessed as IL-1beta induced NF-kB transcriptional activation at 100 uM pretreated for 1 hr followed by IL-1beta stimulation for 6 hrs by luciferase reporter gene assay relative to control; parameters: scale not given: the % may be the effect or the level left
T2 sequence (whole entry): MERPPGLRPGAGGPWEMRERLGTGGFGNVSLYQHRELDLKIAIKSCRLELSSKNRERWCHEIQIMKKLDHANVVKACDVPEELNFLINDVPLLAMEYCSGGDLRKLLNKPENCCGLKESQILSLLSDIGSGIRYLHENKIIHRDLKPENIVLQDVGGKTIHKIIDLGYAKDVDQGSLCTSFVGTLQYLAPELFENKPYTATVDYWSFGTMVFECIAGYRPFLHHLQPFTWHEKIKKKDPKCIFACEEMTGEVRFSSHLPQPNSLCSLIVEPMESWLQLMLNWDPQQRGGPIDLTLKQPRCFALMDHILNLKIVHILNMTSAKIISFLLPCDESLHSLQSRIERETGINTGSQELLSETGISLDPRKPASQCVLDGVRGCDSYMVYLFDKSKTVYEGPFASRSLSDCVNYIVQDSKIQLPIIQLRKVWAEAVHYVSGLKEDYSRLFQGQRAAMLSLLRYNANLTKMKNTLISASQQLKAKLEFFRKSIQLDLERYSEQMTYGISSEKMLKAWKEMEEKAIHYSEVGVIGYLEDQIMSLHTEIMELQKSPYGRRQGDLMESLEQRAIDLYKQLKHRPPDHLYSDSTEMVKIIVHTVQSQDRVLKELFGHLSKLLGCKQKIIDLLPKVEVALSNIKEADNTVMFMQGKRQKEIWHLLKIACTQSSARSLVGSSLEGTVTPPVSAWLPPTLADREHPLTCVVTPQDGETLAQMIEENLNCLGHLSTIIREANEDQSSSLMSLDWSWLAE
Summary of the method: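 IKKβ knockout MEFs infected with Adv.NF-kB.luc (up to 300 pfu/cell, 24 h, 10% DMEM), replated and serum-starved 24 h. Pretreated 1 h with compound, then IL-1β (10 ng/mL) for 6 h. Lysis buffer contained 0.2 mM luciferin, and luminescence was read as RLU. Results are expressed as % of IL-1β + DMSO stimulation.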

[3] = target: T1, Inhibitor of nuclear factor kappa-B kinase subunit beta; assay: Inhibition of recombinant full length human IKKbeta expressed in baculovirus infected sf9 insect cells using biotinylated IkBalpha as substrate after 60 mins by DELFIA
Summary of the method: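 Recombinant IKKβ (37 nM) was incubated with biotinylated IκB-α (Ser32) peptide (0.375 μM) and 40 μM ATP in Tris-HCl pH 7.5 with MgCl2, EDTA, DTT and BSA for 60 min at 30 °C. The reaction was quenched with EDTA and captured on streptavidin. Detection used anti-phospho-IκBα (Ser32/36) mAb plus Eu-anti-mouse IgG, read by time-resolved fluorescence (340/615 nm). Apparent Ki was obtained via Cheng–Prusoff, n=3.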

[4] = target: Dual specificity mitogen-activated protein kinase kinase 1 (Homo sapiens) (UniProt Q02750); assay: Inhibition of N-terminal GST tagged/C-terminal His6-tagged recombinant full length human Mek1 expressed in Escherichia coli cells at 10 uM relative to control
Sequence of Dual specificity mitogen-activated protein kinase kinase 1 (Homo sapiens) (Q02750 whole entry): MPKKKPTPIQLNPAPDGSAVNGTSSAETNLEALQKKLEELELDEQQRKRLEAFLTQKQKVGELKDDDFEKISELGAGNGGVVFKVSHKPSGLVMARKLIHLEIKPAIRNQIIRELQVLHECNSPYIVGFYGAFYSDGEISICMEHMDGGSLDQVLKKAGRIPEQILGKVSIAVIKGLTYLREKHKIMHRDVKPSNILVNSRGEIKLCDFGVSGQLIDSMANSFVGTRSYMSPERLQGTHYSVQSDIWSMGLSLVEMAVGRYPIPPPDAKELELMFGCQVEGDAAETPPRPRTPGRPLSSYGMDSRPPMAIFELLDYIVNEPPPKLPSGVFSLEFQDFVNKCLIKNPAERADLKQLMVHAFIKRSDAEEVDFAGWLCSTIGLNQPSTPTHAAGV
Summary of the method: (§1)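 Outsourced commercial kinase panel run at a single concentration, with duplicate assay points.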

[5] = target: Glycogen synthase kinase-3 beta (Homo sapiens) (UniProt P49841); assay: Inhibition of human N-terminal GST-tagged GSK3beta at 10 uM relative to control; summary of the method: as §1
Sequence of Glycogen synthase kinase-3 beta (Homo sapiens) (P49841 whole entry, looked up): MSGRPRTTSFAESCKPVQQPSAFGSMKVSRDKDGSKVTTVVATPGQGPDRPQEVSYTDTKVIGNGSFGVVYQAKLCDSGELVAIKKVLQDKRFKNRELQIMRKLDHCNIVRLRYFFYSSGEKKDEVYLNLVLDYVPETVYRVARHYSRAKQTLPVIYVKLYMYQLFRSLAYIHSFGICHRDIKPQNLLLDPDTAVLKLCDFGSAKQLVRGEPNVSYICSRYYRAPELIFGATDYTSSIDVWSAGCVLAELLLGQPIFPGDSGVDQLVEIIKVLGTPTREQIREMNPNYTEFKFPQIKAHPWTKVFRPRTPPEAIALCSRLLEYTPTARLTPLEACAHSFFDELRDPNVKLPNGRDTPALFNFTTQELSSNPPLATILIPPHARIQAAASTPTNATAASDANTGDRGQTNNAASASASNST

[6] = target: Calcium/calmodulin-dependent protein kinase type 1 (Homo sapiens) (UniProt Q14012); assay: Inhibition of N-terminal GST tagged recombinant human CaMK1 (2 end residues) expressed in Escherichia coli cells at 10 uM relative to control; summary of the method: as §1
Sequence of Calcium/calmodulin-dependent protein kinase type 1 (Homo sapiens) (Q14012 whole entry, looked up): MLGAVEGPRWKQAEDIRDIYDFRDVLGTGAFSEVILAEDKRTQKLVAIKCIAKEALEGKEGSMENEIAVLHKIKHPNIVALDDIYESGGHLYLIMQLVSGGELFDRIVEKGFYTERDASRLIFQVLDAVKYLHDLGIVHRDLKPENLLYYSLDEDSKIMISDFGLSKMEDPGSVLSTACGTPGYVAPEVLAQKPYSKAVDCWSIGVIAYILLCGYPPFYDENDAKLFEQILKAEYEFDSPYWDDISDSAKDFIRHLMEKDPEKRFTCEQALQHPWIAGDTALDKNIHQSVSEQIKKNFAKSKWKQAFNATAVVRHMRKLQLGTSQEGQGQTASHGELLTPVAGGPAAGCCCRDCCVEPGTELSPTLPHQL

[7] = target: T3, Aurora kinase A (Homo sapiens) (UniProt O14965); assay: Inhibition of N-terminal His6 tagged recombinant human full length Aurora A expressed in Sf21 cells at 10 uM relative to control; summary of the method: as §1
T3 sequence (whole entry): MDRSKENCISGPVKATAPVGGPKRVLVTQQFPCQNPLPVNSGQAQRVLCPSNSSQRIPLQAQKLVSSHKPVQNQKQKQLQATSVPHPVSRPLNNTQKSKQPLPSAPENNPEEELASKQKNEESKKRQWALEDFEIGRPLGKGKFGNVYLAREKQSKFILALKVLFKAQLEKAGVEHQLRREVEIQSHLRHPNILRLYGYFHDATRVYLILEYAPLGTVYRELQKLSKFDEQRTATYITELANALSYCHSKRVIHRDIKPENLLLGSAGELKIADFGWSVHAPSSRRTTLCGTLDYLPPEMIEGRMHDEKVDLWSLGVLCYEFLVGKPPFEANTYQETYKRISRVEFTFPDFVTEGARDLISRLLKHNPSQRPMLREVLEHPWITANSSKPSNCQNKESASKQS

inhibition (INH) [1]: Active
Activity [2]: -40.9%
Ki [3]: 1000 nM
inhibition [4]: > 80%
inhibition [5]: > 80%
inhibition [6]: > 80%
inhibition [7]: > 80%
SMILES: N#Cc1c[nH]c2nc(N)nc(-c3ccc(S(N)(=O)=O)cc3)c12
